Blank lines part the entries; values can stand above or below the molecule they belong to.
Legend:
Type in all cases: cell-based
Tubulin (Homo sapiens) [1] = target: T1, Tubulin (Homo sapiens) (UniProt P68371+Q9H4B7+P0DPH7+P68366+Q13509+Q71U36+P04350+Q3ZCM7+P07437+P68363+Q9BQE3+Q6PEY2+Q13885+Q9BVA1+Q9BUF5); experiment: Stabilization of microtubules in human QBI293 cells assessed as increase in acetylated tubulin levels after 4 hrs by ELISA
Method in brief: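 QBI293 cells are grown in DMEM with 10% FBS, 2 mM L-glutamine and penicillin/streptomycin, plated at 6 × 10^5 cells/well and incubated overnight. […] Acetyl- and total α-tubulin in whole-cell extract supernatants are measured by ELISA against standard curves, with protein by BCA. Values are fold-change over DMSO; AcTub is also given relative to 100 nM cevipabulin positive control. Significance is by one-way ANOVA.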

Tubulin (Homo sapiens) [2] = target: T1, Tubulin (Homo sapiens); experiment: Stabilization of microtubules in human QBI293 cells assessed as fold change in acetylated tubulin levels at 10 uM after 4 hrs by ELISA relative to cevipabulin
Tubulin (Homo sapiens) [3] = target: T1, Tubulin (Homo sapiens); experiment: Stabilization of microtubules in human QBI293 cells assessed as fold change in acetylated tubulin levels at 1 uM after 4 hrs by ELISA relative to cevipabulin
Tubulin (Homo sapiens) [4] = target: T1, Tubulin (Homo sapiens); experiment: Stabilization of microtubules in human QBI293 cells assessed as fold change in acetylated tubulin levels at 1 uM after 4 hrs by ELISA relative to DMSO
Method in brief: (§1)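 QBI293 cells were grown in DMEM with 10% FBS, 2 mM L-glutamine and penicillin/streptomycin, then plated at 6 × 10^5 cells/well and left overnight. Medium was replaced with fresh medium holding vehicle (DMSO) or compound, and cells were incubated 4 h. Whole-cell extract supernatants were protein-normalized by BCA assay. AcTub and α-tubulin were quantified by ELISA against standard curves. Values are fold-change over DMSO, analysed by one-way ANOVA.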

Tubulin (Homo sapiens) [5] = target: T1, Tubulin (Homo sapiens); experiment: Stabilization of microtubules in human QBI293 cells assessed as fold change in acetylated tubulin levels at 10 uM after 4 hrs by ELISA relative to DMSO; method in brief: as §1
Tubulin (Homo sapiens) [6] = target: T1, Tubulin (Homo sapiens); experiment: Stabilization of microtubules in human QBI293 cells assessed as fold change in alpha tubulin levels at 10 uM after 4 hrs by ELISA relative to DMSO; method in brief: as §1
Tubulin (Homo sapiens) [7] = target: T1, Tubulin (Homo sapiens); experiment: Stabilization of microtubules in human QBI293 cells assessed as fold change in alpha tubulin levels at 1 uM after 4 hrs by ELISA relative to DMSO; method in brief: as §1

- Activity (Tubulin (Homo sapiens) [1]): Dose-dependent effect
Compound: C[C@H](Nc1c(-c2c(F)cc(F)cc2F)c(Cl)nc2ncnn12)C(C)(C)C

Compound: C[C@H](Nc1c(-c2ccc(F)c(F)c2F)c(Cl)nc2ncnn12)C(F)(F)F
- Activity (Tubulin (Homo sapiens) [1]): Dose-dependent effect
- fold change (FC) (Tubulin (Homo sapiens) [2]): 0.34
- fold change (FC) (Tubulin (Homo sapiens) [3]): 0.12
- fold change (FC) (Tubulin (Homo sapiens) [4]): 1.5
- fold change (FC) (Tubulin (Homo sapiens) [5]): 4.28
- fold change (FC) (Tubulin (Homo sapiens) [6]): 0.88
- fold change (FC) (Tubulin (Homo sapiens) [7]): 1.11

Compound: C[C@H](Nc1c(-c2cc(F)ccc2F)c(Cl)nc2ncnn12)C(F)(F)F
- Activity (Tubulin (Homo sapiens) [1]): Dose-dependent effect
- fold change (FC) (Tubulin (Homo sapiens) [2]): 0.22
- fold change (FC) (Tubulin (Homo sapiens) [3]): 0.07
- fold change (FC) (Tubulin (Homo sapiens) [4]): 1.4
- fold change (FC) (Tubulin (Homo sapiens) [5]): 4.1
- fold change (FC) (Tubulin (Homo sapiens) [6]): 0.9
- fold change (FC) (Tubulin (Homo sapiens) [7]): 1.05

Compound: C[C@H](Nc1c(-c2c(F)cc(C(F)(F)F)cc2F)c(Cl)nc2ncnn12)C(F)(F)F
- Activity (Tubulin (Homo sapiens) [1]): Dose-dependent effect
- fold change (FC) (Tubulin (Homo sapiens) [2]): 0.16
- fold change (FC) (Tubulin (Homo sapiens) [3]): 0.13
- fold change (FC) (Tubulin (Homo sapiens) [4]): 1.09
- fold change (FC) (Tubulin (Homo sapiens) [5]): 1.39
- fold change (FC) (Tubulin (Homo sapiens) [6]): 1.02
- fold change (FC) (Tubulin (Homo sapiens) [7]): 1.06

Compound: C[C@H](Nc1c(-c2c(F)cc(C#N)cc2F)c(Cl)nc2ncnn12)C(F)(F)F
- Activity (Tubulin (Homo sapiens) [1]): Dose-dependent effect
- fold change (FC) (Tubulin (Homo sapiens) [2]): 0.51
- fold change (FC) (Tubulin (Homo sapiens) [3]): 0.27
- fold change (FC) (Tubulin (Homo sapiens) [4]): 1.9
- fold change (FC) (Tubulin (Homo sapiens) [5]): 3.56
- fold change (FC) (Tubulin (Homo sapiens) [6]): 0.95
- fold change (FC) (Tubulin (Homo sapiens) [7]): 0.94

Compound: Fc1cc(F)c(-c2c(Cl)nc3ncnn3c2NC2CCCCC2)c(F)c1
- Activity (Tubulin (Homo sapiens) [1]): Dose-dependent effect
- fold change (FC) (Tubulin (Homo sapiens) [2]): 0.23
- fold change (FC) (Tubulin (Homo sapiens) [3]): 0.07
- fold change (FC) (Tubulin (Homo sapiens) [4]): 1.13
- fold change (FC) (Tubulin (Homo sapiens) [5]): 3.51
- fold change (FC) (Tubulin (Homo sapiens) [6]): 0.99
- fold change (FC) (Tubulin (Homo sapiens) [7]): 1.07

Compound: CCCNc1c(-c2c(F)cc(F)cc2F)c(Cl)nc2ncnn12
- fold change (FC) (Tubulin (Homo sapiens) [2]): 0.26
- fold change (FC) (Tubulin (Homo sapiens) [3]): 0.27
- fold change (FC) (Tubulin (Homo sapiens) [4]): 1.15
- fold change (FC) (Tubulin (Homo sapiens) [5]): 1.14
- fold change (FC) (Tubulin (Homo sapiens) [6]): 0.86
- fold change (FC) (Tubulin (Homo sapiens) [7]): 1.14

Compound: Oc1c(-c2c(F)cc(F)cc2F)c(Cl)nc2ncnn12
- fold change (FC) (Tubulin (Homo sapiens) [2]): 0.17
- fold change (FC) (Tubulin (Homo sapiens) [3]): 0.17
- fold change (FC) (Tubulin (Homo sapiens) [4]): 1.04
- fold change (FC) (Tubulin (Homo sapiens) [5]): 1.03
- fold change (FC) (Tubulin (Homo sapiens) [6]): 1.02
- fold change (FC) (Tubulin (Homo sapiens) [7]): 1.06

Compound: C[C@H](Nc1c(-c2c(F)cc(S(C)(=O)=O)cc2F)c(Cl)nc2ncnn12)C(F)(F)F
- fold change (FC) (Tubulin (Homo sapiens) [2]): 0.19
- fold change (FC) (Tubulin (Homo sapiens) [3]): 0.19
- fold change (FC) (Tubulin (Homo sapiens) [4]): 1.21
- fold change (FC) (Tubulin (Homo sapiens) [5]): 1.23
- fold change (FC) (Tubulin (Homo sapiens) [6]): 1.02
- fold change (FC) (Tubulin (Homo sapiens) [7]): 1.03

Compound: C[C@H](Nc1c(-c2c(F)cc(N)cc2F)c(Cl)nc2ncnn12)C(F)(F)F
- fold change (FC) (Tubulin (Homo sapiens) [2]): 0.13
- fold change (FC) (Tubulin (Homo sapiens) [3]): 0.17
- fold change (FC) (Tubulin (Homo sapiens) [4]): 0.94
- fold change (FC) (Tubulin (Homo sapiens) [5]): 0.69
- fold change (FC) (Tubulin (Homo sapiens) [6]): 0.96
- fold change (FC) (Tubulin (Homo sapiens) [7]): 0.97

Compound: C[C@H](Nc1c(-c2c(F)cc(S(=O)(=O)CCCN(C)C)cc2F)c(Cl)nc2ncnn12)C(F)(F)F
- fold change (FC) (Tubulin (Homo sapiens) [2]): 0.23
- fold change (FC) (Tubulin (Homo sapiens) [3]): 0.24
- fold change (FC) (Tubulin (Homo sapiens) [4]): 1.13
- fold change (FC) (Tubulin (Homo sapiens) [5]): 1.08
- fold change (FC) (Tubulin (Homo sapiens) [6]): 1.07
- fold change (FC) (Tubulin (Homo sapiens) [7]): 0.7

Compound: CC(C)[C@@H](C)Nc1c(-c2ccc(C#N)cc2F)c(Cl)nc2ncnn12 (stereo in doubt; 67)
- fold change (FC) (Tubulin (Homo sapiens) [2]): 0.75
- fold change (FC) (Tubulin (Homo sapiens) [3]): 0.61
- fold change (FC) (Tubulin (Homo sapiens) [4]): 2.79
- fold change (FC) (Tubulin (Homo sapiens) [5]): 3.42
- fold change (FC) (Tubulin (Homo sapiens) [6]): 0.93
- fold change (FC) (Tubulin (Homo sapiens) [7]): 0.99

- Activity (Tubulin (Homo sapiens) [1]): Dose-dependent effect
Compound: CC(C)[C@H](C)Nc1c(-c2c(F)cc(F)cc2F)c(Cl)nc2ncnn12

Compound: C[C@H](Nc1c(-c2c(F)cc(F)cc2F)c(Cl)nc2ncnn12)C(F)(F)F
- Activity (Tubulin (Homo sapiens) [1]): Dose-dependent effect

Compound: C[C@H](Nc1c(Cc2c(F)cc(F)cc2F)c(Cl)nc2ncnn12)C(F)(F)F
- fold change (FC) (Tubulin (Homo sapiens) [2]): 0.1
- fold change (FC) (Tubulin (Homo sapiens) [3]): 0.09
- fold change (FC) (Tubulin (Homo sapiens) [4]): 1.26
- fold change (FC) (Tubulin (Homo sapiens) [5]): 1.43
- fold change (FC) (Tubulin (Homo sapiens) [6]): 1.05
- fold change (FC) (Tubulin (Homo sapiens) [7]): 1.01

Compound: CC(C)[C@@H](C)Nc1c(-c2ccc(C#N)cc2F)c(Cl)nc2ncnn12 (stereo in doubt; 68)
- fold change (FC) (Tubulin (Homo sapiens) [2]): 0.5
- fold change (FC) (Tubulin (Homo sapiens) [3]): 0.47
- fold change (FC) (Tubulin (Homo sapiens) [4]): 2.15
- fold change (FC) (Tubulin (Homo sapiens) [5]): 2.29
- fold change (FC) (Tubulin (Homo sapiens) [6]): 0.92
- fold change (FC) (Tubulin (Homo sapiens) [7]): 0.95

Compound: Nc1c(-c2c(F)cc(F)cc2F)c(Cl)nc2ncnn12
- fold change (FC) (Tubulin (Homo sapiens) [2]): 0.08
- fold change (FC) (Tubulin (Homo sapiens) [3]): 0.09
- fold change (FC) (Tubulin (Homo sapiens) [4]): 1.18
- fold change (FC) (Tubulin (Homo sapiens) [5]): 1.12
- fold change (FC) (Tubulin (Homo sapiens) [6]): 1.05
- fold change (FC) (Tubulin (Homo sapiens) [7]): 1.08

Compound: Fc1cc(F)c(-c2c(Cl)nc3ncnn3c2Nc2ccccc2)c(F)c1
- fold change (FC) (Tubulin (Homo sapiens) [2]): 0.08
- fold change (FC) (Tubulin (Homo sapiens) [3]): 0.09
- fold change (FC) (Tubulin (Homo sapiens) [4]): 1.14
- fold change (FC) (Tubulin (Homo sapiens) [5]): 1.05
- fold change (FC) (Tubulin (Homo sapiens) [6]): 0.96
- fold change (FC) (Tubulin (Homo sapiens) [7]): 1.1
